The values below come from ChEMBL document CHEMBL1148273, “Vancomycin disulfide derivatives as antibacterial agents” (Bioorg Med Chem Lett, 2004).

Values after ≈ are worked out from the molar mass of the structure shown.

One series deals with Enterococcus faecalis. Description: Minimal inhibitory concentration was evaluated against VanA Fs[…]. It is filed as functional.
The subject of series [1] is Staphylococcus aureus. Description: Minimal inhibitory concentration was evaluated against methicillin-resistant Staphylococcus aureus (ATCC 33591). It is filed as functional. Put shortly: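 NCCLS broth microdilution susceptibility test, in vitro, against the MRSA strain ATCC 33591 as part of a Gram-positive panel with MSSA and vancomycin-resistant enterococci. Read-out is the minimal inhibitory concentration.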

Series [2] concerns Staphylococcus aureus. Description: Minimal inhibitory concentration was evaluated against Staphylococcus aureus MSSA (ATCC 13709). Type of series: functional. The method, boiled down: (§1)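 MICs were determined by the NCCLS broth microdilution method. The strain panel included MSSA ATCC 13709, VanA E. faecium KPB-01, VanA E. faecalis MGH-01 and VanB ATCC 51575.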
A further series relates to Enterococcus faecium. Kind of series: Minimal inhibitory concentration was evaluated against VanA Fm […]. Type of series: functional.
In a further series the test system is Enterococcus sp. Kind of series: Minimal inhibitory concentration was evaluated against VanB (ATCC 51575). Type of series: functional, enterococcus strain. Put shortly: as §1
For series [3], the system named is Rattus norvegicus. Description: Compound was evaluated for tissue distribution 24 hours after a 50 mg/kg dose was administered intravenously in rat kidney. Type of series: ADME, organism-based. More on the design: dose 50 mg/kg, route intravenous. The note with it: in vivo, iv. The method, boiled down: (§2)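 Male Sprague–Dawley rats were given a single intravenous dose of 50 mg/kg. Tissue or urine levels were determined 24 h after dosing.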

For series [4], the system named is Rattus norvegicus. Description: Compound was evaluated for percent dose tissue distribution 24 hours after a 50 mg/kg dose was administered intravenously in liver. The note with it: in vivo, iv. Type of series: ADME, organism-based. Details: dose 50 mg/kg, route intravenous. Put shortly: as §2
Series [5] is described as follows: Compound was evaluated for tissue distribution 24 hours after a 50 mg/kg dose was administered intravenously in urine. Type of series: ADME, organism-based. Details: dose 50 mg/kg, route intravenous. The note with it: rat, iv. Put shortly: as §2
For series [6], the system named is Rattus norvegicus. Kind of series: Compound was evaluated for percent thiol tissue distribution 24 hours after a 50 mg/kg dose was administered intravenously in urine. Type of series: ADME, organism-based. More on the design: dose 50 mg/kg, route intravenous. Conditions: in vivo, iv. Put shortly: (§3)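 Male Sprague–Dawley rats were dosed intravenously at 50 mg/kg and urine was sampled 24 h later. The metabolite percentage was calculated from the peak area ratio of the metabolite peak to the parent peak.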

The test system of series [7] is Rattus norvegicus. Kind of series: Compound was evaluated for percent dimer tissue distribution 24 hours after a 50 mg/kg dose was administered intravenously in urine. It is filed as ADME, organism-based. More on the design: dose 50 mg/kg, route intravenous. The note with it: in vivo, iv. The method, boiled down:
as §3

Broadly, the MIC is the smallest concentration in the dilution series that meets the test's criterion for growth inhibition. A lower MIC goes with inhibition by little substance. With `CCCCCCCCCCSSCCNC1(C)CC(OC2C(Oc3c4cc5cc3Oc3ccc(cc3Cl)[C@@H](O)[C@@H](NC(=O)[C@@H](CC(C)C)NC)C(=O)N[C@@H](CC(N)=O)C(=O)N[C@H]5C(=O)N[C@H]3C(=O)N[C@H](C(=O)N[C@H](C(=O)O)c5cc(O)cc(O)c5-c5cc3ccc5O)[C@H](O)c3ccc(c(Cl)c3)O4)OC(O)C(O)C2O)OC(C)C1O` (stereo not given in full), the MIC in the series with Enterococcus faecalis was found to be 3.1 µg/mL (≈ 1.86 µM); in the series on Staphylococcus aureus [1] it was 2.4 µg/mL (≈ 1.44 µM); in the series with Staphylococcus aureus [2] it was 1.2 µg/mL (≈ 0.72 µM); against Enterococcus faecium it was 3.1 µg/mL (≈ 1.86 µM); against Enterococcus sp., 0.6 µg/mL (≈ 0.36 µM).

As for `CCCCCCCCCCNCCN[C@@]1(C)C[C@H](O[C@@H]2[C@@H](Oc3c4cc5cc3Oc3ccc(cc3Cl)[C@@H](O)[C@@H](NC(=O)[C@@H](CC(C)C)NC)C(=O)N[C@@H](CC(N)=O)C(=O)N[C@H]5C(=O)N[C@H]3C(=O)N[C@H](C(=O)N[C@H](C(=O)O)c5cc(O)cc(O)c5-c5cc3ccc5O)[C@H](O)c3ccc(c(Cl)c3)O4)O[C@@H](CO)[C@H](O)[C@@H]2O)O[C@H](C)[C@H]1O`, the Dose in the series with Rattus norvegicus [3] is 22%; with Rattus norvegicus [4], 37%. Further, the minimal inhibitory concentration (MIC) against Enterococcus faecalis came to 3.6 µg/mL (≈ 2.21 µM); in the series with Staphylococcus aureus [1], 0.4 µg/mL (≈ 0.245 µM); with Staphylococcus aureus [2] it was 0.4 µg/mL (≈ 0.245 µM); against Enterococcus faecium, 4.1 µg/mL (≈ 2.51 µM); in the series on Enterococcus sp., 1.8 µg/mL (≈ 1.1 µM). In [5], the dose excreted at 24 h was found to be 16%.

Take `CCCCCCCCCSSCCN[C@@]1(C)C[C@H](O[C@@H]2[C@@H](Oc3c4cc5cc3Oc3ccc(cc3Cl)[C@@H](O)[C@@H](NC(=O)[C@@H](CC(C)C)NC)C(=O)N[C@@H](CC(N)=O)C(=O)N[C@H]5C(=O)N[C@H]3C(=O)N[C@H](C(=O)N[C@H](C(=O)O)c5cc(O)cc(O)c5-c5cc3ccc5O)[C@H](O)c3ccc(c(Cl)c3)O4)O[C@@H](CO)[C@H](O)[C@@H]2O)O[C@H](C)[C@H]1O`: the MIC against Enterococcus faecalis worked out at 3.1 µg/mL (≈ 1.86 µM); with Staphylococcus aureus [1], 0.6 µg/mL (≈ 0.36 µM); against Staphylococcus aureus [2], 0.3 µg/mL (≈ 0.18 µM); in the series with Enterococcus faecium, 6.3 µg/mL (≈ 3.78 µM); in the series with Enterococcus sp., 1.2 µg/mL (≈ 0.72 µM).

For the molecule `CCCCCCCCSSCCCN[C@@]1(C)C[C@H](O[C@@H]2[C@@H](Oc3c4cc5cc3Oc3ccc(cc3Cl)[C@@H](O)[C@@H](NC(=O)[C@@H](CC(C)C)NC)C(=O)N[C@@H](CC(N)=O)C(=O)N[C@H]5C(=O)N[C@H]3C(=O)N[C@H](C(=O)N[C@H](C(=O)O)c5cc(O)cc(O)c5-c5cc3ccc5O)[C@H](O)c3ccc(c(Cl)c3)O4)O[C@@H](CO)[C@H](O)[C@@H]2O)O[C@H](C)[C@H]1O`, the Dose in the series on Rattus norvegicus [3] is 0.5%; in the series on Rattus norvegicus [6] it was 2.3%; in the series on Rattus norvegicus [4], 4.9%; in the series with Rattus norvegicus [7], 15%. Further, the minimum inhibitory concentration (MIC) in the series with Enterococcus faecalis was 3.8 µg/mL (≈ 2.28 µM); against Staphylococcus aureus [1], 0.4 µg/mL (≈ 0.24 µM); in the series on Staphylococcus aureus [2], 3.1 µg/mL (≈ 1.86 µM); with Enterococcus faecium, 4.7 µg/mL (≈ 2.82 µM); with Enterococcus sp., 1.8 µg/mL (≈ 1.08 µM). Besides, the dose excreted at 24 h in series [5] was determined as 1%.

On to `CN[C@H](CC(C)C)C(=O)N[C@H]1C(=O)N[C@@H](CC(N)=O)C(=O)N[C@H]2C(=O)N[C@H]3C(=O)N[C@H](C(=O)N[C@H](C(=O)O)c4cc(O)cc(O)c4-c4cc3ccc4O)[C@H](O)c3ccc(c(Cl)c3)Oc3cc2cc(c3O[C@H]2O[C@@H](CO)[C@H](O)[C@H](O)[C@@H]2OC2C[C@](C)(NCCCSSCCCN[C@]3(C)C[C@@H](O[C@H]4[C@H](Oc5c6cc7cc5Oc5ccc(cc5Cl)[C@@H](O)[C@@H](NC(=O)[C@@H](CC(C)C)NC)C(=O)N[C@@H](CC(N)=O)C(=O)N[C@H]7C(=O)N[C@H]5C(=O)N[C@H](C(=O)N[C@H](C(=O)O)c7cc(O)cc(O)c7-c7cc5ccc7O)[C@H](O)c5ccc(c(Cl)c5)O6)O[C@H](CO)[C@@H](O)[C@H]4O)O[C@@H](C)[C@@H]3O)[C@H](O)[C@@H](C)O2)Oc2ccc(cc2Cl)[C@H]1O` (stereo not given in full), for which the MIC worked out at 12.5 µg/mL (≈ 4.11 µM) in the series with Enterococcus faecalis; 18.8 µg/mL (≈ 6.17 µM) against Staphylococcus aureus [1]; 6.3 µg/mL (≈ 2.07 µM) against Staphylococcus aureus [2]; 6.3 µg/mL (≈ 2.07 µM) in the series on Enterococcus faecium; 4.7 µg/mL (≈ 1.54 µM) in the series with Enterococcus sp..

Regarding `CCCCCCCCCCCCCN[C@@]1(C)C[C@H](O[C@@H]2[C@@H](Oc3c4cc5cc3Oc3ccc(cc3Cl)[C@@H](O)[C@@H](NC(=O)[C@@H](CC(C)C)NC)C(=O)N[C@@H](CC(N)=O)C(=O)N[C@H]5C(=O)N[C@H]3C(=O)N[C@H](C(=O)N[C@H](C(=O)O)c5cc(O)cc(O)c5-c5cc3ccc5O)[C@H](O)c3ccc(c(Cl)c3)O4)O[C@@H](CO)[C@H](O)[C@@H]2O)O[C@H](C)[C@H]1O`, the Dose stood at 3.4% in the series with Rattus norvegicus [3] and 70% with Rattus norvegicus [4]. Also, the minimal inhibitory concentration (MIC) against Enterococcus faecalis came to 3.8 µg/mL (≈ 2.33 µM); with Staphylococcus aureus [1], 1.5 µg/mL (≈ 0.919 µM); in the series with Staphylococcus aureus [2], 2.8 µg/mL (≈ 1.72 µM); against Enterococcus faecium, 4.1 µg/mL (≈ 2.51 µM); in the series on Enterococcus sp., 1.6 µg/mL (≈ 0.981 µM). In addition, in series [5], the dose excreted at 24 h was determined as 0.4%.

As to `CCCCCCCCSSCCN[C@@]1(C)C[C@H](O[C@@H]2[C@@H](Oc3c4cc5cc3Oc3ccc(cc3Cl)[C@@H](O)[C@@H](NC(=O)[C@@H](CC(C)C)NC)C(=O)N[C@@H](CC(N)=O)C(=O)N[C@H]5C(=O)N[C@H]3C(=O)N[C@H](C(=O)N[C@H](C(=O)O)c5cc(O)cc(O)c5-c5cc3ccc5O)[C@H](O)c3ccc(c(Cl)c3)O4)O[C@@H](CO)[C@H](O)[C@@H]2O)O[C@H](C)[C@H]1O`, the MIC against Enterococcus faecalis was found to be 4.7 µg/mL (≈ 2.84 µM); in the series on Staphylococcus aureus [1], 0.2 µg/mL (≈ 0.121 µM); in the series with Staphylococcus aureus [2], 0.2 µg/mL (≈ 0.121 µM); with Enterococcus faecium, 6.3 µg/mL (≈ 3.81 µM); against Enterococcus sp., 2.4 µg/mL (≈ 1.45 µM).

Take `CCCCCCCCCSSCCCN[C@@]1(C)C[C@H](O[C@@H]2[C@@H](Oc3c4cc5cc3Oc3ccc(cc3Cl)[C@@H](O)[C@@H](NC(=O)[C@@H](CC(C)C)NC)C(=O)N[C@@H](CC(N)=O)C(=O)N[C@H]5C(=O)N[C@H]3C(=O)N[C@H](C(=O)N[C@H](C(=O)O)c5cc(O)cc(O)c5-c5cc3ccc5O)[C@H](O)c3ccc(c(Cl)c3)O4)O[C@@H](CO)[C@H](O)[C@@H]2O)O[C@H](C)[C@H]1O`: the MIC with Enterococcus faecalis was determined as 3.6 µg/mL (≈ 2.14 µM); against Staphylococcus aureus [1], 1.2 µg/mL (≈ 0.714 µM); against Staphylococcus aureus [2], 0.6 µg/mL (≈ 0.357 µM); against Enterococcus faecium, 4.1 µg/mL (≈ 2.44 µM); against Enterococcus sp. it was 1.8 µg/mL (≈ 1.07 µM).

As for `CN[C@H](CC(C)C)C(=O)N[C@H]1C(=O)N[C@@H](CC(N)=O)C(=O)N[C@H]2C(=O)N[C@H]3C(=O)N[C@H](C(=O)N[C@H](C(=O)O)c4cc(O)cc(O)c4-c4cc3ccc4O)[C@H](O)c3ccc(c(Cl)c3)Oc3cc2cc(c3O[C@@H]2O[C@H](CO)[C@@H](O)[C@H](O)[C@H]2O[C@H]2C[C@](C)(N)[C@H](O)[C@H](C)O2)Oc2ccc(cc2Cl)[C@H]1O` [VANCOMYCIN], the minimal inhibitory concentration (MIC) is greater than 256 µg/mL in the series on Enterococcus faecalis, 0.7 µg/mL (≈ 0.483 µM) in the series on Staphylococcus aureus [2], greater than 256 µg/mL in the series on Enterococcus faecium and greater than 256 µg/mL with Enterococcus sp..
